Measured values as given in ChEMBL document CHEMBL4229344 (Eur J Med Chem, 2018).

Columns and labels:
[1] = target: Aurora kinase A (Homo sapiens) (UniProt O14965); experiment: Binding affinity to wild-type human partial length AURKA (E122 to K401 residues) expressed in mammalian expression system assessed as residual binding level at 1 uM by Kinomescan method relative to control
Outline: (§1)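 Kinome-wide competition binding screen against a panel of 468 purified kinases/mutants, with the test compound at a single concentration of 1 μM. Read-out is the relative binding activity of each kinase in the presence of compound.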

[2] = target: Bone morphogenetic protein receptor type-1B (Homo sapiens) (UniProt O00238); experiment: Binding affinity to wild-type human partial length BMPR1B (D178 to L502 residues) expressed in mammalian expression system assessed as residual binding level at 1 uM by Kinomescan method relative to control
Chain of Bone morphogenetic protein receptor type-1B (Homo sapiens) (O00238 whole entry, the tested form may be a part): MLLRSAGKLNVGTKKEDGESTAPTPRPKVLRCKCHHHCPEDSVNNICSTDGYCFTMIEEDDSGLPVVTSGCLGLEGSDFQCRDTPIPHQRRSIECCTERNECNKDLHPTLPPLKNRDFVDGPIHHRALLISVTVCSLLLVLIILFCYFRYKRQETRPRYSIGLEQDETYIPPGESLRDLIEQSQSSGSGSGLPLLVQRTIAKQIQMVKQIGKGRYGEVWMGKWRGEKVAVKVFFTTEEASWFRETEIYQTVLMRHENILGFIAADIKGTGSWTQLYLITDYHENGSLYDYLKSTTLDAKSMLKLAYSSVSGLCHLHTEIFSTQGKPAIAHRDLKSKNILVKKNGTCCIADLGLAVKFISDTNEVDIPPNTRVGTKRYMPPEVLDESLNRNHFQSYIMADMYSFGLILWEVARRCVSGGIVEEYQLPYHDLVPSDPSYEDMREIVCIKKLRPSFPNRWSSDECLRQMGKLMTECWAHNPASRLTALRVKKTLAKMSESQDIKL
Outline: (§2)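 Single-concentration KINOMEscan (DiscoverX) binding screen at 1 μM against a panel of 468 purified kinases and mutants. The read-out is binding relative to control.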

[3] = target: Cytoplasmic tyrosine-protein kinase BMX (Homo sapiens) (UniProt P51813); experiment: Binding affinity to wild-type human full length BMX (M1 to H675 residues) expressed in bacterial expression system assessed as residual binding level at 1 uM by Kinomescan method relative to control
Outline: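 Single-concentration (1 μM) competition-binding screen run by KINOMEscan against a panel of 468 purified kinases and mutants. The read-out is the relative binding activity of the test compound to each kinase.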

[4] = target: Serine/threonine-protein kinase B-raf (Homo sapiens) (UniProt P15056); experiment: Binding affinity to wild-type human partial length BRAF (S429 to E741 residues) expressed in mammalian expression system assessed as residual binding level at 1 uM by Kinomescan method relative to control; outline: as §2
[5] = target: Serine/threonine-protein kinase Chk1 (Homo sapiens) (UniProt O14757); experiment: Binding affinity to wild-type human partial length CHEK1 (M1 to G289 residues) expressed in bacterial expression system assessed as residual binding level at 1 uM by Kinomescan method relative to control
Chain of Serine/threonine-protein kinase Chk1 (Homo sapiens) (O14757 whole entry, the tested form may be a part): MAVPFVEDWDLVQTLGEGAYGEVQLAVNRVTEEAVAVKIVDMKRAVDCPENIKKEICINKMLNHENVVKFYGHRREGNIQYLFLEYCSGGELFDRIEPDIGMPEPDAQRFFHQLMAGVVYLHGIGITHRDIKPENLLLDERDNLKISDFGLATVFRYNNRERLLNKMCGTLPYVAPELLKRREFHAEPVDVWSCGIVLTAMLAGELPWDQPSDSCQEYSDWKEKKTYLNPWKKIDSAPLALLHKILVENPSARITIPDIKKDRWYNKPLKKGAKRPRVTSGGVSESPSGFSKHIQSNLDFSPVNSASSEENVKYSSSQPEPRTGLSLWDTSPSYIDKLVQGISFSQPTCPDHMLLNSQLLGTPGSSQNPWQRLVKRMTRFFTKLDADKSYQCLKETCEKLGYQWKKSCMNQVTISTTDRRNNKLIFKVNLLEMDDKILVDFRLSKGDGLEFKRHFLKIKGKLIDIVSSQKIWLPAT

[6] = target: Tyrosine-protein kinase Fer (Homo sapiens) (UniProt P16591); experiment: Binding affinity to wild-type human partial length FER (S542 to T822 residues) expressed in bacterial expression system assessed as residual binding level at 1 uM by Kinomescan method relative to control
[7] = target: Fibroblast growth factor receptor 4 (Homo sapiens) (UniProt P22455); experiment: Binding affinity to wild-type human partial length FGFR4 (G402 to E713 residues) expressed in bacterial expression system assessed as residual binding level at 1 uM by Kinomescan method relative to control; outline: as §1
Chain of Fibroblast growth factor receptor 4 (Homo sapiens) (P22455 22-802 limits assumed): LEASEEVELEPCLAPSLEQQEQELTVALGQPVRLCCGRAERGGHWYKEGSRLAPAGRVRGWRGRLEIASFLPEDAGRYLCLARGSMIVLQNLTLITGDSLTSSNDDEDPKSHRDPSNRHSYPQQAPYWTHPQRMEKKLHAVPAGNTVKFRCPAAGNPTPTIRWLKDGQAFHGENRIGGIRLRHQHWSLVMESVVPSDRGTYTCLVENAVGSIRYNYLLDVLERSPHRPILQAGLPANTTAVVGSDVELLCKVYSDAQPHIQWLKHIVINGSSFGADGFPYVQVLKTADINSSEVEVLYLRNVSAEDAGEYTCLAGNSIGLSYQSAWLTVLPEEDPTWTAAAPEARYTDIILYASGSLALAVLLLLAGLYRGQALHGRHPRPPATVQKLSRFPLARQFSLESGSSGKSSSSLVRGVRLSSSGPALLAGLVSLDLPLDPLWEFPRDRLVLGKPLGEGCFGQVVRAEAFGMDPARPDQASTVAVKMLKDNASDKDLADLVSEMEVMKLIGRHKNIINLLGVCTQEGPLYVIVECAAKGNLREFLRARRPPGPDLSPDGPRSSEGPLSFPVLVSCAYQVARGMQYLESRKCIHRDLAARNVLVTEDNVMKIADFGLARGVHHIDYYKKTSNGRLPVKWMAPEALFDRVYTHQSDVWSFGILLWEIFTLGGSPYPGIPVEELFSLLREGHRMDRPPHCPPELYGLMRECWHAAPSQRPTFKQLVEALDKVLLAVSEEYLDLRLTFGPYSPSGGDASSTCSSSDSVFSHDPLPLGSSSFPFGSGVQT

[8] = target: Tyrosine-protein kinase HCK (Homo sapiens) (UniProt P08631); experiment: Binding affinity to wild-type human full length HCK (M22 to P526 residues) expressed in bacterial expression system assessed as residual binding level at 1 uM by Kinomescan method relative to control
Outline: (§3)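 KINOMEscan competition binding against 468 purified kinases/mutants, test compound at 1 µM; residual binding relative to control.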

[9] = target: Serine/threonine-protein kinase ICK (Homo sapiens) (UniProt Q9UPZ9); experiment: Binding affinity to wild-type human partial length ICK (M1 to P314 residues) expressed in mammalian expression system assessed as residual binding level at 1 uM by Kinomescan method relative to control
[10] = target: Mast/stem cell growth factor receptor Kit (Homo sapiens, UniProt P10721); experiment: Binding affinity to wild-type human partial length KIT (I571 to D952 residues) expressed in bacterial expression system assessed as residual binding level at 1 uM by Kinomescan method relative to control
Chain of Mast/stem cell growth factor receptor Kit (P10721 whole entry, the tested form may be a part): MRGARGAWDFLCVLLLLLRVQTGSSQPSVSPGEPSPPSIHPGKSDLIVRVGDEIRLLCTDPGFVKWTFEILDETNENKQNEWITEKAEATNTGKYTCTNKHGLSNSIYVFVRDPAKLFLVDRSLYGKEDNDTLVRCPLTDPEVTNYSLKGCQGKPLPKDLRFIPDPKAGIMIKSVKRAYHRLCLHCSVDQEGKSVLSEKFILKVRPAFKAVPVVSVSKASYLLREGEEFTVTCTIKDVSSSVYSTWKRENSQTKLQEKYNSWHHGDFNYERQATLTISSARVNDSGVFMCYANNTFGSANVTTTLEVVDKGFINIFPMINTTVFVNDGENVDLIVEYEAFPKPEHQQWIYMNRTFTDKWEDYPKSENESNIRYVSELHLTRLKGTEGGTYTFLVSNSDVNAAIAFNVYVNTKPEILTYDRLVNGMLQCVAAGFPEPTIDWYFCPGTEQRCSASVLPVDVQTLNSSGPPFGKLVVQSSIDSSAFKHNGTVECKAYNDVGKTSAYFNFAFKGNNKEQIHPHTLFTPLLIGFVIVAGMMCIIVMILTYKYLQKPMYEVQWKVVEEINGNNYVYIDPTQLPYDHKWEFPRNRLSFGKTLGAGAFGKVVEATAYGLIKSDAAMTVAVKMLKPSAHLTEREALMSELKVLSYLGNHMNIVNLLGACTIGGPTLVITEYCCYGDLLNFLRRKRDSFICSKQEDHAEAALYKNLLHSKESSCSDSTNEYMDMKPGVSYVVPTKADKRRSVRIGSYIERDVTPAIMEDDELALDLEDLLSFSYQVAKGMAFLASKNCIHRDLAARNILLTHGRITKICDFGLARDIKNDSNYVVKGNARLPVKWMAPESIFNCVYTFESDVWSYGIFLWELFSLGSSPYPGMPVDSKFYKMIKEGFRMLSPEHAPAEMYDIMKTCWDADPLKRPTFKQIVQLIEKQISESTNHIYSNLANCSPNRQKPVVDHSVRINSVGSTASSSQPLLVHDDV

[11] = test system: Mast/stem cell growth factor receptor Kit (Homo sapiens), P10721 [L576P]; experiment: Binding affinity to human partial length KIT L576P mutant (Y545 to D952 residues) expressed in bacterial expression system assessed as residual binding level at 1 uM by Kinomescan method relative to control
Chain of Mast/stem cell growth factor receptor Kit (Homo sapiens), P10721 [L576P] (P10721 whole entry L576P, the tested form may be a part): as the sequence (P10721 whole entry, the tested form may be a part) above, with L576P counted along it
Outline: (§4)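 Kinome-wide single-concentration binding screen (KINOMEscan) at 1 μM against a panel of 468 purified kinases and mutants. Read-out is relative binding of each kinase compared with control. Selectivity across the panel was summarised as an S(10) score.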

[12] = target: Serine/threonine-protein kinase LATS2 (Homo sapiens) (UniProt Q9NRM7); experiment: Binding affinity to wild-type human partial length LATS2 (Q641 to V1088 residues) expressed in mammalian expression system assessed as residual binding level at 1 uM by Kinomescan method relative to control
[13] = target: Tyrosine-protein kinase Lck (Homo sapiens) (UniProt P06239); experiment: Binding affinity to wild-type human partial length LCK (R207 to P509 residues) expressed in bacterial expression system assessed as residual binding level at 1 uM by Kinomescan method relative to control
Chain of Tyrosine-protein kinase Lck (Homo sapiens) (P06239 2-509 limits assumed): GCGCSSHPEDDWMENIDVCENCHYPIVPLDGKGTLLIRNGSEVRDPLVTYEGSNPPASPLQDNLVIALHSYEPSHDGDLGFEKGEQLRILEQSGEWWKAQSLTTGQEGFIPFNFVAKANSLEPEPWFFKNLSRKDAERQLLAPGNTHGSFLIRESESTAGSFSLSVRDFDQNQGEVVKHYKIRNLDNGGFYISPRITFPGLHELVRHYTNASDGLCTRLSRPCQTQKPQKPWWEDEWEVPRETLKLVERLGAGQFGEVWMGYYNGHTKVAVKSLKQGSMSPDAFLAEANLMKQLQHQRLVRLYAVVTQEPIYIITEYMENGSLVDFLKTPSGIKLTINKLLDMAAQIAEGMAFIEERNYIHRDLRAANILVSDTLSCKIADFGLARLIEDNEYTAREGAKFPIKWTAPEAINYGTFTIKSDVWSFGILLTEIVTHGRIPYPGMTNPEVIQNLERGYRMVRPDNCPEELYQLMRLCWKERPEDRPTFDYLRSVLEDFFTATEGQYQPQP

[14] = target: Tyrosine-protein kinase Lyn (Homo sapiens) (UniProt P07948); experiment: Binding affinity to wild-type human partial length LYN (C219 to Q511 residues) expressed in bacterial expression system assessed as residual binding level at 1 uM by Kinomescan method relative to control
Chain of Tyrosine-protein kinase Lyn (Homo sapiens) (P07948 2-512 limits assumed): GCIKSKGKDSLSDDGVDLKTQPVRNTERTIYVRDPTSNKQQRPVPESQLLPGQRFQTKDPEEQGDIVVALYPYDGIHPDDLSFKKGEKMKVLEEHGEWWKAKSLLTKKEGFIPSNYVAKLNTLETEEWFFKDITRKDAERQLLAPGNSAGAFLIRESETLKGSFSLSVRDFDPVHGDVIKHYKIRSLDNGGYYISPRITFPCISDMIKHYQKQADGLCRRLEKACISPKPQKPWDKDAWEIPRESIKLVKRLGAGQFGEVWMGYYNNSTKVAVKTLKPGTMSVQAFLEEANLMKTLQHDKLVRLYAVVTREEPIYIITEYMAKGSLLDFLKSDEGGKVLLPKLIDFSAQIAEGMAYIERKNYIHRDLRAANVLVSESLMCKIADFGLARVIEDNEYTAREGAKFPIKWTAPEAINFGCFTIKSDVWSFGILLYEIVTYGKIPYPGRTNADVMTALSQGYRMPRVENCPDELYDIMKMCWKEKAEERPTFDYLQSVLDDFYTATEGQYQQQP

[15] = target: Dual specificity mitogen-activated protein kinase kinase 1 (Homo sapiens) (UniProt Q02750); experiment: Binding affinity to wild-type human full length MEK1 (M1 to V393 residues) expressed in mammalian expression system assessed as residual binding level at 1 uM by Kinomescan method relative to control; outline: as §2
[16] = target: Phosphorylase b kinase gamma catalytic chain, skeletal muscle/heart isoform (Homo sapiens) (UniProt Q16816); experiment: Binding affinity to wild-type human full length PHKG1 (M1 to Y387 residues) expressed in bacterial expression system assessed as residual binding level at 1 uM by Kinomescan method relative to control; outline: as §3
[17] = test system: Phosphatidylinositol 4,5-bisphosphate 3-kinase catalytic subunit alpha isoform (Homo sapiens), P42336 [H1047L]; experiment: Binding affinity to human partial length PIK3CA H1047L mutant (R108 to N1068 residues) expressed in mammalian expression system assessed as residual binding level at 1 uM by Kinomescan method relative to control; outline: as §4
Chain of Phosphatidylinositol 4,5-bisphosphate 3-kinase catalytic subunit alpha isoform (Homo sapiens), P42336 [H1047L] (P42336 whole entry H1047L, the tested form may be a part, canonical isoform): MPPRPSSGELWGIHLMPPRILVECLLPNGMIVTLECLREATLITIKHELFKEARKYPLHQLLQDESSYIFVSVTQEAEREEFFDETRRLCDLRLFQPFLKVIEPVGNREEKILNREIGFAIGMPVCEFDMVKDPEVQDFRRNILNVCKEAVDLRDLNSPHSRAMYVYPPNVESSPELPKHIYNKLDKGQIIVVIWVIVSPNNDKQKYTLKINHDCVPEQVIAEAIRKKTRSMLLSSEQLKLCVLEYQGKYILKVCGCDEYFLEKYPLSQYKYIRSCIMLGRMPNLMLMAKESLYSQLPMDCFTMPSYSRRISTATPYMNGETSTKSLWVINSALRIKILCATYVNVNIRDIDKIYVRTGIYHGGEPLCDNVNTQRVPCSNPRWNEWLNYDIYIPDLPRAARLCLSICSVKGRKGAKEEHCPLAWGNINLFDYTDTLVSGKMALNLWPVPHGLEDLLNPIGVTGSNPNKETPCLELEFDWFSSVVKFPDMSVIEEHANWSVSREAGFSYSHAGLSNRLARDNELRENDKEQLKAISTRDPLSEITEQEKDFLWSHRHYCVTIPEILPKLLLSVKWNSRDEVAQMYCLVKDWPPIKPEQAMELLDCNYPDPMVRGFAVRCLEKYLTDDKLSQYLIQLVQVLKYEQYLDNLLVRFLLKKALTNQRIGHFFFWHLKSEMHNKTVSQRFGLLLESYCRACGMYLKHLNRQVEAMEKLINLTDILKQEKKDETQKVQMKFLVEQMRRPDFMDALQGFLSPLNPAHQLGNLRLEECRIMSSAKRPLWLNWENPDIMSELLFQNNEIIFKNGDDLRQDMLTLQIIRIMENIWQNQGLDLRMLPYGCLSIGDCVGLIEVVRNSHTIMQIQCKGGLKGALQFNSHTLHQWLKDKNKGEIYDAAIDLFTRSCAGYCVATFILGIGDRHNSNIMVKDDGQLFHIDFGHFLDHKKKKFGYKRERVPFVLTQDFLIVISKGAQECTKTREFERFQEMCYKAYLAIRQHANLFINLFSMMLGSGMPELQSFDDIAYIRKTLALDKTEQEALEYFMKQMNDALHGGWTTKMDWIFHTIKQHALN

[18] = target: Serine/threonine-protein kinase SBK1 (Homo sapiens) (UniProt Q52WX2); experiment: Binding affinity to wild-type human partial length SBK1 (P23 to P348 residues) expressed in mammalian expression system assessed as residual binding level at 1 uM by Kinomescan method relative to control
[19] = target: TGF-beta receptor type-1 (Homo sapiens) (UniProt P36897); experiment: Binding affinity to wild-type human partial length TGFBR1 (D179 to M503 residues) expressed in bacterial expression system assessed as residual binding level at 1 uM by Kinomescan method relative to control
[20] = target: Non-receptor tyrosine-protein kinase TNK1 (Homo sapiens) (UniProt Q13470); experiment: Binding affinity to wild-type human full length TNK1 (M1 to P661 residues) expressed in bacterial expression system assessed as residual binding level at 1 uM by Kinomescan method relative to control; outline: as §3
[21] = target: Serine/threonine-protein kinase WNK1 (Homo sapiens) (UniProt Q9H4A3); experiment: Binding affinity to wild-type human partial length WNK1 (Q194 to A490 residues) expressed in mammalian expression system assessed as residual binding level at 1 uM by Kinomescan method relative to control
Mus musculus = experiment: Toxicity in NOD-SCID mouse engrafted with human EOL-1 cells assessed as change in body weight at 30 mg/kg/day, ip administered 3 weeks post cell inoculation; type: organism-based; details: in vivo, 504 h

Q: How did the Activity [1] turn out when Cc1ccc(NC(=O)c2ccc(CN(CCN(C)C)C(=O)c3cccnc3)cc2)cc1Nc1nccc(-c2cccnc2)n1 was run?
A: 74%

Q: What about the Activity [2] of the same compound?
A: 95%

Q: And the Activity [3]?
A: 100%

Q: What about the Activity [4] of the same compound?
A: 88%

Q: What about the Activity [5] of the same compound?
A: 100%

Q: What about the Activity [6] of the same compound?
A: 100%

Q: What about the Activity [7] of the same compound?
A: 91%

Q: What about the Activity [8] of the same compound?
A: 83%

Q: And the Activity [9]?
A: 100%

Q: And the Activity [10]?
A: 2.2%

Q: What about the Activity [11] of the same compound?
A: 0.6%

Q: And the Activity [12]?
A: 100%

Q: And the Activity [13]?
A: 100%

Q: And the Activity [14]?
A: 97%

Q: And the Activity [15]?
A: 97%

Q: What about the Activity [16] of the same compound?
A: 94%

Q: And the Activity [17]?
A: 88%

Q: And the Activity [18]?
A: 100%

Q: And the Activity [19]?
A: 100%

Q: What about the Activity [20] of the same compound?
A: 87%

Q: And the Activity [21]?
A: 85%

Q: And the Activity (Mus musculus)?
A: Non-Toxic
